The values below come from ChEMBL document CHEMBL5321232, “Synthesis and biological evaluation of dual MDM2/XIAP inhibitors based on the tetrahydroquinoline scaffold” (Eur J Med Chem, 2023).

Experiment [1] in a line: Antiproliferative activity against human EU-1 cells assessed as inhibition of cell growth incubated for 44 hrs by WST assay. In kind it is functional, cell-based. The note with it: EU-1, 44 h. The procedure, abridged: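 Pediatric ALL-derived EU-1 cells grown in RPMI 1640 with 10% FBS, 2 mmol/L L-glutamine and penicillin/streptomycin at 37 °C, 5% CO2. Compounds given at graded concentrations for 44 h. WST (25 μg/well) then added for a further 4 h. OD read at 450 nm against a 620 nm reference, with cell-free wells for background.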

The subject of experiment [2] is A-375. Kind of experiment: Antiproliferative activity against human A-375 cells assessed as inhibition of cell growth incubated for 72 hrs by MTS assay. As to conditions: A-375, 72 h. In general terms: Formazan colour is commonly taken as a measure of viable cells.
The subject of experiment [3] is CWR22R. Put plainly: Antiproliferative activity against human 22Rv1 cells assessed as inhibition of cell growth incubated for 72 hrs by MTS assay. The format is functional, cell-based. As to conditions: 22Rv1, 72 h. An outline of the steps: (§1)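 Cells seeded at 3,000–8,000 per well according to growth rate and incubated overnight. They were then exposed to compounds over 3 nM–100 μM for 72 h, four replicates per concentration. MTS added, 1.5 h in the dark at 37 °C, absorbance read at 490 nm. IC50 normalized to untreated cells and fitted by nonlinear regression.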

Experiment [4] deals with MDA-MB-231. Kind of experiment: Antiproliferative activity against human MDA-MB-231 cells assessed as inhibition of cell growth incubated for 72 hrs by MTS assay. In kind it is functional, cell-based. The note with it: MDA-MB-231, 72 h. The procedure, abridged: as §1
Experiment [5] relates to CWR22R. Put plainly: Inhibition of colony formation in human 22Rv1 cells assessed as reduction in number of clonogenic cells incubated for 14 days and subsequent media replacement with compound for every 3 days by crystal violet staining based microscopic analysis. The format is functional, cell-based. As to conditions: dose 1-10 µM, time 14.0 day. The procedure, abridged: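 22Rv1 cells in log phase were seeded at 2,000 per well and incubated 72 h. They were then treated with 1, 5 or 10 μM for 14 days, with medium ± compound renewed every 3 days. Colonies were fixed in cold methanol, stained with 0.5% crystal violet and counted microscopically. Run in triplicate; area expressed relative to vehicle (100%) as mean ± SEM of three biological replicates.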

For the compound `CC(C)C(=O)c1ccc(C2Nc3ccc(S(=O)(=O)Nc4cccc(C(C)C)c4)cc3C3OCCC23)cc1` (configuration not stated), the concentration for half-maximal inhibition (IC50) – broadly, the concentration that gives 50% inhibition – was 6500 nM in experiment [1], 2200 nM in experiment [2], 2100 nM in experiment [3] and 1100 nM in experiment [4].

On to `CC(=O)N1CCC(C2Nc3ccc(S(=O)(=O)Nc4ccc(C)c(C)c4)cc3C3OCCC32)CC1` (configuration not stated), for which the IC50 in experiment [1], in experiment [2] and in experiment [4] was greater than 10000 nM each time.

`CC(C)C(=O)c1ccc(C2Nc3ccc(S(=O)(=O)Nc4cccc(N(C)C)c4)cc3C3OCCC23)cc1` (configuration not stated): the IC50 came out at 7500 nM in experiment [1], 900 nM in experiment [2], 700 nM in experiment [3] and 1600 nM in experiment [4].

Consider `CC(=O)c1cccc(NS(=O)(=O)c2ccc3c(c2)C2OCCC2C(C2CCCCC2)N3)c1` (configuration not stated), for which the IC50 is 1500 nM in experiment [1], 1100 nM in experiment [2], greater than 10000 nM in experiment [3] and 1000 nM in experiment [4].

Turning to `CCc1cccc(NS(=O)(=O)c2ccc3c(c2)C2OCCC2C(c2ccc(C(=O)C(C)C)cc2)N3)c1` (configuration not stated), the IC50 in experiment [1] was found to be 2100 nM; in experiment [2] it was 3200 nM; in experiment [3], 1100 nM; in experiment [4], 1500 nM.

Regarding `CC(=O)c1cccc(NS(=O)(=O)c2ccc3c(c2)C2OCCC2C(c2ccc(C(C)C)cc2)N3)c1` (configuration not stated), the IC50 in experiment [1] is 600 nM; in experiment [2] it was 1900 nM; in experiment [3], greater than 10000 nM; in experiment [4], 600 nM.

As for `O=S(=O)(Nc1ccc(C(F)(F)F)c(C(F)(F)F)c1)c1ccc2c(c1)C1OCCC1C(C1CCCCC1)N2` (configuration not stated), the IC50 in experiment [1], in experiment [2] and in experiment [4] was greater than 10000 nM each time.

On to `CN[C@@H](C)C(=O)N[C@H](C(=O)N1CCC[C@H]1C(=O)Nc1snnc1-c1ccccc1)C1CCCCC1` [GDC-0152], for which, in experiment [1], the IC50 is 800 nM.

Take `Cc1ccc(NS(=O)(=O)c2ccc3c(c2)C2OCCC2C(C2CCCCC2)N3)cc1C` (configuration not stated): the IC50 was 800 nM in experiment [1], 9800 nM in experiment [2], greater than 10000 nM in experiment [3] and 5700 nM in experiment [4].

`CC(=O)c1cccc(S(=O)(=O)Nc2ccc3c(c2)C2OCCC2C(c2ccc(C(=O)C(C)C)cc2)N3)c1` (configuration not stated): the IC50 amounted to 700 nM in experiment [1], 4700 nM in experiment [2], 7700 nM in experiment [3] and 2000 nM in experiment [4].

`Cc1ccc(NS(=O)(=O)c2ccc3c(c2)C2OCCC2C(c2ccc4c(c2)CCO4)N3)cc1C` (configuration not stated): the IC50 in experiment [1] is greater than 10000 nM; in experiment [2], 4600 nM; in experiment [3], greater than 10000 nM; in experiment [4], 3200 nM.

Turning to `CC(C)C(=O)c1ccc(C2Nc3ccc(S(=O)(=O)Nc4ccc5c(c4)COC5=O)cc3C3OCCC23)cc1` (configuration not stated), the values for the IC50 in experiment [1], in experiment [2] and in experiment [4] were 3800 nM, greater than 10000 nM and 3800 nM, respectively.

As for `Cc1cc(NS(=O)(=O)c2ccc3c(c2)C2OCCC2C(C2CCCCC2)N3)ccc1C(F)(F)F` (configuration not stated), the IC50 was 3300 nM in experiment [1], greater than 10000 nM in experiment [2] and greater than 10000 nM in experiment [4].

On to `CC(C)C(=O)c1ccc(C2Nc3ccc(S(=O)(=O)Nc4ccc5c(c4)OCO5)cc3C3OCCC23)cc1` (configuration not stated), for which the IC50 stood at 5300 nM in experiment [1], 5900 nM in experiment [2], 7900 nM in experiment [3] and 3300 nM in experiment [4].

Regarding `CC(=O)c1cccc(NS(=O)(=O)c2ccc3c(c2)C2OCCC2C(c2ccc4c(c2)CCO4)N3)c1` (configuration not stated), the IC50 in experiment [1] was found to be 7200 nM; in experiment [2] it was 1300 nM; in experiment [3], 6300 nM; in experiment [4] it was 1100 nM.

On to `CC(=O)c1cccc(NS(=O)(=O)c2ccc3c(c2)C2OCCC2C(c2cccc(C(C)=O)c2)N3)c1` (configuration not stated), for which the IC50 in experiment [1] was 1000 nM; in experiment [2] it was 2500 nM; in experiment [3] it was greater than 10000 nM; in experiment [4], 2200 nM.

Regarding `O=S(=O)(Nc1ccc(Br)c(Br)c1)c1ccc2c(c1)C1OCCC1C(C1CCCCC1)N2` (configuration not stated), the IC50 is 5100 nM in experiment [1], greater than 10000 nM in experiment [2] and greater than 10000 nM in experiment [4].

Consider `Cc1ccc(NS(=O)(=O)c2ccc3c(c2)C2OCCC2C(c2c[nH]c4ccccc24)N3)cc1C` (configuration not stated), for which the IC50 in experiment [1] is 9200 nM; in experiment [2], greater than 10000 nM; in experiment [4], greater than 10000 nM.

For `Cc1ccc(S(=O)(=O)Nc2ccc3c(c2)C2OCCC2C(c2ccc(C(=O)C(C)C)cc2)N3)cc1C` (configuration not stated), the IC50 in experiment [1] was 600 nM; in experiment [2], 2500 nM; in experiment [3], 4000 nM; in experiment [4], 1300 nM.

For the compound `CC(C)C(=O)c1ccc(C2Nc3ccc(S(=O)(=O)Nc4cccc(C(C)(C)C)c4)cc3C3OCCC23)cc1` (configuration not stated), the IC50 is 6200 nM in experiment [1], 5100 nM in experiment [2], 1300 nM in experiment [3] and 2000 nM in experiment [4].

Take `CN(C)c1cccc(NS(=O)(=O)c2ccc3c(c2)C2OCCC2C(C2CCCCC2)N3)c1` (configuration not stated): the IC50 in experiment [1] is 4000 nM; in experiment [2], 1800 nM; in experiment [3], greater than 10000 nM; in experiment [4], 1100 nM.

`CC(=O)Nc1ccc(C2Nc3ccc(S(=O)(=O)Nc4ccc(C)c(C)c4)cc3C3OCCC23)cc1` (configuration not stated): the IC50 is 4500 nM in experiment [1], 8100 nM in experiment [2], greater than 10000 nM in experiment [3] and 5100 nM in experiment [4].

Turning to `CC1CCC(NS(=O)(=O)c2ccc3c(c2)C2OCCC2C(C2CCCCC2)N3)CC1` (configuration not stated), the IC50 in experiment [1] was 1900 nM; in experiment [2], 7500 nM; in experiment [3], greater than 10000 nM; in experiment [4], 2400 nM.

Turning to `Cc1ccc(NS(=O)(=O)c2ccc3c(c2)C2OCCC2C(C2CCN(C(=O)OC(C)(C)C)CC2)N3)cc1C` (configuration not stated), the IC50 is 1400 nM in experiment [1], 700 nM in experiment [2], greater than 10000 nM in experiment [3] and 1100 nM in experiment [4].

Consider `CC(=O)c1cccc(NS(=O)(=O)c2ccc3c(c2)C2OCCC2C(c2ccccc2)N3)c1` (configuration not stated), for which the IC50 in experiment [1] was 1300 nM; in experiment [2], 900 nM; in experiment [3] it was greater than 10000 nM; in experiment [4], 900 nM.

For `CCC(=O)c1cccc(NS(=O)(=O)c2ccc3c(c2)C2OCCC2C(c2ccc(C(=O)C(C)C)cc2)N3)c1` (configuration not stated), the IC50 in experiment [1] amounted to 1500 nM; in experiment [2], 1300 nM; in experiment [3] it was 3500 nM; in experiment [4] it was 1900 nM.

On to `O=S(=O)(Nc1ccccc1)c1ccc2c(c1)C1OCCC1C(C1CCCCC1)N2` (configuration not stated), for which the concentration for half-maximal inhibition (IC50) is 2600 nM in experiment [1], greater than 10000 nM in experiment [2] and greater than 10000 nM in experiment [4].

In the case of `O=S(=O)(Nc1ccc2c(c1)CCCC2)c1ccc2c(c1)C1OCCC1C(C1CCCCC1)N2` (configuration not stated), the IC50 in experiment [1] is 2300 nM; in experiment [2], greater than 10000 nM; in experiment [3], greater than 10000 nM; in experiment [4], 2200 nM.

Take `O=S(=O)(Nc1ccc(Cl)c(Cl)c1)c1ccc2c(c1)C1OCCC1C(C1CCCCC1)N2` (configuration not stated): the 50% inhibitory concentration (IC50) is 1800 nM in experiment [1], greater than 10000 nM in experiment [2] and greater than 10000 nM in experiment [4].

On to `Cc1ccc(NS(=O)(=O)c2ccc3c(c2)C2OCCC2C(C2CCOCC2)N3)cc1C` (configuration not stated), for which the IC50 is 1600 nM in experiment [1], 12100 nM in experiment [2], greater than 10000 nM in experiment [3] and 3000 nM in experiment [4].

As for `Cc1ccc(NS(=O)(=O)c2ccc3c(c2)C2OCCC2C(c2ccc(C(=O)C(C)C)cc2)N3)cc1C` (configuration not stated), the IC50 was determined as 500 nM in experiment [1], 2200 nM in experiment [2], 5300 nM in experiment [3] and 2200 nM in experiment [4]. Besides, in experiment [5], the inhibition entry is “Dose-Dependent Effect”.

Regarding `CC(C)[C@@H](CS(=O)(=O)C(C)C)N1C(=O)[C@@](C)(CC(=O)O)C[C@H](c2cccc(Cl)c2)[C@H]1c1ccc(Cl)cc1` [NAVTEMADLIN], the IC50 is 900 nM in experiment [1], 600 nM in experiment [2], 300 nM in experiment [3] and greater than 10000 nM in experiment [4].

With `CC(=O)c1ccc(NS(=O)(=O)c2ccc3c(c2)C2OCCC2C(c2ccc(C(=O)C(C)C)cc2)N3)cc1` (configuration not stated), the IC50 is 1500 nM in experiment [1], 2000 nM in experiment [2], 3300 nM in experiment [3] and 2100 nM in experiment [4].
